What was measured:
[1] = Cytotoxicity against human CEM/0 cells; type: cell-based, CCRF-CEM
[2] = Cytotoxicity against human MT4 cells; type: cell-based
Method in brief: (§1)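 MT-4 cell cultures infected with wild-type HIV-1 or HIV-2, with cytotoxicity assessed in parallel in the same cells. Lipid-nucleotide conjugates were purified as Na⁺ salts and tested as diastereomeric mixtures. Parent dideoxynucleosides were run alongside as references.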

[3] = test system: Human immunodeficiency virus 2; test: Antiviral activity against HIV-2 ROD infected in human MT4 cells; type: functional, organism-based; conditions: Human immunodeficiency virus 2, ISOLATE ROD; method in brief: as §1
[4] = test system: Human immunodeficiency virus 2; test: Antiviral activity against HIV-2 ROD infected in human CEM/0 cells; type: functional, organism-based; conditions: Human immunodeficiency virus 2, ISOLATE ROD, CCRF-CEM
Method in brief: (§2)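 HIV-2 strain ROD was tested in wild-type CEM (CEM/0) cells and in thymidine kinase-deficient CEM (CEM/TK⁻) cells. Conjugates were tested as diastereomeric mixtures, and parent nucleosides were included as references.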

[5] = test system: Human immunodeficiency virus 1; test: Antiviral activity against HIV-1 3B infected in human MT4 cells; type: functional, organism-based; conditions: Human immunodeficiency virus 1, 3B; method in brief: as §1
[6] = test system: Human immunodeficiency virus 2; test: Antiviral activity against HIV-2 ROD infected in thymidine kinase-deficient human CEM cells; type: functional, organism-based; conditions: Human immunodeficiency virus 2, ISOLATE ROD, CCRF-CEM; method in brief: as §2

Row | IC50 [3] [µM] | IC50 [4] [µM] | IC50 [5] [µM] | IC50 [6] [µM] | SMILES | CC50 [1] [µM] | CC50 [2] [µM]
1 | 0.11 | 25.3 | 0.19 | > 39.1 | CCCCCCCCCCCCCCCCC(OP(=O)(O)OC[C@@H]1C=C[C@H](n2cnc3c(N)ncnc32)O1)C(=O)O (some centres not stated) | 81.3 | 97.8
2 | 16.2 | > 198 | 10.9 | > 39.6 | CCCCCCCCCCCCCCCC(CC(=O)O)OP(=O)(O)OC[C@@H]1C=C[C@H](n2cc(C)c(=O)[nH]c2=O)O1 (some centres not stated) | > 198 | > 198
3 | 0.4 | > 39.6 | 0.4 | > 39.6 | CCCCCCCCCCCCCCCCC(OP(=O)(O)OC[C@@H]1C=C[C@H](n2cc(C)c(=O)[nH]c2=O)O1)C(=O)O (some centres not stated) | 92.6 | 64.7
4 | 5.7 | 7.5 | 9.7 | > 40.5 | CCCCCCCCCCCCCCCCC(OP(=O)(O)OC[C@@H]1CC[C@H](n2ccc(N)nc2=O)O1)C(=O)O (some centres not stated) | 91.1 | 94.1

The next lines start with the compound.

Row | SMILES | IC50 [3] [µM] | IC50 [4] [µM] | IC50 [5] [µM] | IC50 [6] [µM] | CC50 [1] [µM] | CC50 [2] [µM]
5 | Cc1cn([C@H]2C=C[C@@H](CO)O2)c(=O)[nH]c1=O [STAVUDINE] | 0.4 | 8.8 | 0.26 | ≥ 120 | > 268 | 327
6 | Cc1cn([C@H]2C[C@H](N=[N+]=[N-])[C@@H](CO)O2)c(=O)[nH]c1=O [ZIDOVUDINE] | 0.007 | 0.04 | – | > 14.9 | > 468 | > 93.5
7 | Nc1ccn([C@H]2CC[C@@H](CO)O2)c(=O)n1 [ZALCITABINE] | 1.9 | 0.5 | 1 | 1.9 | 179 | 325
8 | Nc1ncnc2c1ncn2[C@H]1C=C[C@@H](CO)O1 | > 278 | ≥ 36.6 | > 278 | ≥ 81.9 | 360 | 278

From ChEMBL document CHEMBL3112419, “Hydroxy fatty acids for the delivery of dideoxynucleosides as anti-HIV agents” (Bioorg Med Chem Lett, 2014)
